Experimental data reported in ChEMBL document CHEMBL1128267, “Dicationic diarylfurans as anti-Pneumocystis carinii agents” (J Med Chem, 1995).

How the values were obtained:
Pneumocystis carinii [1] = test: In vivo activity against pneumocystis carinii was determined as toxicity which indicates the death of animals and counted cysts in a blinding protocol in lung tissue reported as % of saline treated control at a dose of 4.8 uM/Kg/day; type: organism-based
Method in brief: (§1)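 Dosed intravenously unless otherwise marked (some oral). Toxicity graded on a severity scale where larger values are more severe and values above 2 mean some animals died. Cysts in lung tissue counted under a blinded protocol and expressed as percent of saline-treated controls.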

Pneumocystis carinii [2] = test: In vivo activity against pneumocystis carinii was determined as toxicity which indicates the death of animals at a dose of 4.8 uM/Kg/day; type: organism-based
Method in brief: (§2)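 Dosing intravenous unless otherwise noted; daily dose in μM/kg/day. Toxicity graded on a numerical severity scale where higher scores mean more severe toxicity and scores above 2 mean some animals died.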

Giardia intestinalis = test: Inhibitory activity for 50% on growth of Giardia lamblia in cell culture; type: functional, organism-based; conditions: Giardia duodenalis
[3] = target: DNA topoisomerase II (Giardia lamblia); test: Inhibitory activity for 50% on topoisomerase II isolated from Giardia lamblia
Pneumocystis carinii [4] = test: In vivo activity against pneumocystis carinii was determined as toxicity which indicates the death of animals and counted cysts in a blinding protocol in lung tissue reported as % of saline treated control at a dose of 2.3 uM/Kg/day; type: organism-based; method in brief: as §1
Pneumocystis carinii [5] = test: In vivo activity against pneumocystis carinii was determined as toxicity which indicates the death of animals and counted uM/Kg/day; type: organism-based; method in brief: as §1
Pneumocystis carinii [6] = test: In vivo activity against pneumocystis carinii was determined as toxicity which indicates the death of animals at a dose of 0.18 uM/Kg/day; type: organism-based; method in brief: as §2
Pneumocystis carinii [7] = test: In vivo activity against pneumocystis carinii was determined as toxicity which indicates the death of animals at a dose of 2.3 uM/Kg/day; type: organism-based; method in brief: as §2
Pneumocystis carinii [8] = test: In vivo activity against pneumocystis carinii was determined as toxicity which indicates the death of animals and counted cysts in a blinding protocol in lung tissue reported as % of saline treated control at a dose of 9.2 uM/Kg/day; type: organism-based; method in brief: as §1
Pneumocystis carinii [9] = test: In vivo activity against pneumocystis carinii was determined as toxicity which indicates the death of animals at a dose of 9.2 uM/Kg/day; type: organism-based; method in brief: as §2
Pneumocystis carinii [10] = test: In vivo activity against pneumocystis carinii was determined as toxicity which indicates the death of animals and counted cysts in a blinding protocol in lung tissue reported as % of saline treated control at a dose of 10.9 uM/Kg/day); type: organism-based; method in brief: as §1
Pneumocystis carinii [11] = test: In vivo activity against pneumocystis carinii was determined as toxicity which indicates the death of animals at a dose of 10.9 uM/Kg/day; type: organism-based; method in brief: as §2
Pneumocystis carinii [12] = test: In vivo activity against pneumocystis carinii was determined as toxicity which indicates the death of animals and counted cysts in a blinding protocol in lung tissue reported as % of saline treated control at a dose of 66.3 (uM/kg/day); type: organism-based; method in brief: as §1
Pneumocystis carinii [13] = test: In vivo activity against pneumocystis carinii was determined as toxicity which indicates the death of animals and counted cysts in a blinding protocol in lung tissue reported as % of saline treated control at a dose of 0.027 (uM/kg/day); type: organism-based; method in brief: as §1
Pneumocystis carinii [14] = test: In vivo activity against pneumocystis carinii was determined as toxicity which indicates the death of animals and counted cysts in a blinding protocol in lung tissue reported as % of saline treated control at a dose of 0.27 (uM/kg/day); type: organism-based; method in brief: as §1
Pneumocystis carinii [15] = test: In vivo activity against pneumocystis carinii was determined as toxicity which indicates the death of animals and counted cysts in a blinding protocol in lung tissue reported as % of saline treated control at a dose of 13.3 (uM/kg/day); type: organism-based; method in brief: as §1
Pneumocystis carinii [16] = test: In vivo activity against pneumocystis carinii was determined as toxicity which indicates the death of animals and counted cysts in a blinding protocol in lung tissue reported as % of saline treated control at a dose of 2.7 (uM/kg/day); type: organism-based; method in brief: as §1
Pneumocystis carinii [17] = test: In vivo activity against pneumocystis carinii was determined as toxicity which indicates the death of animals at a dose of 0.027 (uM/kg/day); type: organism-based; method in brief: as §2
Pneumocystis carinii [18] = test: In vivo activity against pneumocystis carinii was determined as toxicity which indicates the death of animals at a dose of 0.27 (uM/kg/day); type: organism-based; method in brief: as §2
Pneumocystis carinii [19] = test: In vivo activity against pneumocystis carinii was determined as toxicity which indicates the death of animals at a dose of 13.3 (uM/kg/day); type: organism-based; method in brief: as §2
Pneumocystis carinii [20] = test: In vivo activity against pneumocystis carinii was determined as toxicity which indicates the death of animals at a dose of 2.7 (uM/kg/day); type: organism-based; method in brief: as §2
Pneumocystis carinii [21] = test: In vivo activity against pneumocystis carinii was determined as toxicity which indicates the death of animals at a dose of 66.3 (uM/kg/day); type: organism-based; method in brief: as §2
Pneumocystis carinii [22] = test: In vivo activity against pneumocystis carinii was determined as toxicity which indicates the death of animals and counted cysts in a blinding protocol in lung tissue reported as % of saline treated control at a dose of 23.3 uM/Kg/day; type: organism-based; method in brief: as §1
Pneumocystis carinii [23] = test: In vivo activity against pneumocystis carinii was determined as toxicity which indicates the death of animals at a dose of 23.3 uM/Kg/day; type: organism-based; method in brief: as §1
Pneumocystis carinii [24] = test: In vivo activity against pneumocystis carinii was determined as toxicity which indicates the death of animals and counted cysts in a blinding protocol in lung tissue reported as % of saline treated control at a dose of 22.1 (uM/kg/day); type: organism-based; method in brief: as §1
Pneumocystis carinii [25] = test: In vivo activity against pneumocystis carinii was determined as toxicity which indicates the death of animals at a dose of 22.1 (uM/kg/day); type: organism-based; method in brief: as §2

How did the Control (Pneumocystis carinii [1]) turn out when Cl.Cl.OCCN1CCN=C1c1ccc(-c2ccc(-c3ccc(C4=NCCN4CCO)cc3)o2)cc1 was run?
The Control was 107.3%.

What about the “No. of dead animals” value (Pneumocystis carinii [2]) of the same compound?
The value was 3.

What about the IC50 (Giardia intestinalis) of the same compound?
Its IC50 is 4600 nM.

What about the IC50 [3] of the same compound?
Its IC50 is 20000 nM.

With Cl.Cl.c1cc(-c2ccc(-c3ccc(C4=NCCCCN4)cc3)o2)ccc1C1=NCCCCN1 as the compound, how does the Control (Pneumocystis carinii [4]) read?
The Control was 2.9%.

What about the Control (Pneumocystis carinii [5]) of the same compound?
Its Control is 115.4%.

And the “No. of dead animals” value (Pneumocystis carinii [6])?
Its value is 0.

And the “No. of dead animals” value (Pneumocystis carinii [7])?
Its value is 3.

And the IC50 (Giardia intestinalis)?
Its IC50 is 930 nM.

What about the IC50 [3] of the same compound?
Its IC50 is 1500 nM.

What does the source list for Cl.Cl.c1cc(-c2ccc(-c3ccc(C4=NC5CCCCC5N4)cc3)o2)ccc1C1=NC2CCCCC2N1 (configuration not stated)?
Control (Pneumocystis carinii [8]): 80.5%; No. of dead animals (Pneumocystis carinii [9]): 1; IC50 (Giardia intestinalis): 4000 nM; IC50 [3]: 3000 nM

With CCN1CCN=C1c1ccc(-c2ccc(-c3ccc(C4=NCCN4CC)cc3)o2)cc1.Cl.Cl as the compound, how does the IC50 (Giardia intestinalis) read?
The IC50 was 3300 nM.

And the IC50 [3]?
Its IC50 is 25000 nM.

Which Control (Pneumocystis carinii [10]) does the source give for Cl.Cl.c1cc(-c2ccc(-c3ccc(C4=NCCCN4)cc3)o2)ccc1C1=NCCCN1 here?
The Control was 0.4%.

And the “No. of dead animals” value (Pneumocystis carinii [11])?
The value was 2.

And the IC50 (Giardia intestinalis)?
The IC50 was 85 nM.

And the IC50 [3]?
The IC50 was 500 nM.

Cl.Cl.N=C(N)c1ccc(-c2ccc(-c3ccc(C(=N)N)cc3)o2)cc1 was tested. Which Control (Pneumocystis carinii [12]) did it give?
The Control was 28.4%.

And the Control (Pneumocystis carinii [13])?
Its Control is 55.9%.

What about the Control (Pneumocystis carinii [14]) of the same compound?
The Control was 4.8%.

And the Control (Pneumocystis carinii [15])?
The Control was 2.1%.

And the Control (Pneumocystis carinii [16])?
The Control was 8.3%.

What about the “No. of dead animals” value (Pneumocystis carinii [17]) of the same compound?
Its value is 0.

What about the “No. of dead animals” value (Pneumocystis carinii [18]) of the same compound?
The value was 0.

And the “No. of dead animals” value (Pneumocystis carinii [19])?
Its value is 0.

What about the “No. of dead animals” value (Pneumocystis carinii [20]) of the same compound?
The value was 0.

And the “No. of dead animals” value (Pneumocystis carinii [21])?
Its value is 0.

Which IC50 (Giardia intestinalis) does the source give for N[C+](N)c1ccc(-c2ccc(-c3ccc([C+](N)N)cc3)o2)cc1 here?
Its IC50 is 440 nM.

How did the Control (Pneumocystis carinii [22]) turn out when Cl.c1cc(-c2ccc(-c3ccc(C4=NCCN4)cc3)o2)ccc1C1=NCCN1 was run?
The Control was 35.4%.

And the Toxicity (Pneumocystis carinii [23])?
Its Toxicity is 2 number of dead animals.

What about the IC50 (Giardia intestinalis) of the same compound?
The IC50 was 1950 nM.

And the IC50 [3]?
Its IC50 is 3000 nM.

For N=C(N)c1ccc(OCCCCCOc2ccc(C(=N)N)cc2)cc1 [PENTAMIDINE], which Control (Pneumocystis carinii [24]) is on record?
The Control was 3.66%.

And the “No. of dead animals” value (Pneumocystis carinii [25])?
Its value is 2.
